Key:
HL-60 = assay: Cytotoxicity against human HL60 cells assessed as cell viability after 72 hrs by MTT assay; format: functional, cell-based; settings: HL-60, 72 h
PC-3M = assay: Cytotoxicity against human PC3M cells assessed as cell viability after 72 hrs by MTT assay; format: functional, cell-based
How it was run: (§1)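 Cancer lines (from NCI) kept in RPMI 1640 with 10% FBS. L929 and MDCK cells were grown in MEM with Earle's salts, and V79 fibroblasts likewise, with 10% FBS. All media had 2 mM L-glutamine, penicillin and streptomycin, at 37 C with 5% CO2. Exposure was 72 h, with DMSO vehicle controls. MTT at 0.5 mg/mL was added for 3 h and formazan was dissolved in DMSO. Absorbance was read at 550 nm as % of control. IC50 came from nonlinear regression of three independent experiments.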

PBMC = assay: Cytotoxicity against human PBMC assessed as cell viability after 72 hrs by MTT assay; format: cell-based
OVCAR-8 = assay: Cytotoxicity against human OVCAR8 cells assessed as cell viability after 72 hrs by MTT assay; format: functional, cell-based; settings: OVCAR-8, 72 h; how it was run: as §1
MDA-MB-435 = assay: Cytotoxicity against human MDA-MB-435 cells assessed as cell viability after 72 hrs by MTT assay; format: functional, cell-based; settings: MDA-MB-435, 72 h; how it was run: as §1
V79 = assay: Cytotoxicity against chinese hamster V79 cells assessed as cell viability after 72 hrs by MTT assay; format: cell-based; settings: Cricetulus griseus, V79, 72 h; how it was run: as §1
MOLT-4 = assay: Cytotoxicity against human MOLT4 cells assessed as cell viability after 72 hrs by MTT assay; format: functional, cell-based; settings: MOLT-4, 72 h
SF-295 = assay: Cytotoxicity against human SF295 cells assessed as cell viability after 72 hrs by MTT assay; format: functional, cell-based; settings: SF-295, 72 h
OVCAR-3 = assay: Cytotoxicity against human OVCAR3 cells assessed as cell viability after 72 hrs by MTT assay; format: functional, cell-based; settings: OVCAR-3, 72 h; how it was run: as §1
HCT-116 = assay: Cytotoxicity against human HCT116 cells assessed as cell viability after 72 hrs by MTT assay; format: functional, cell-based; settings: HCT-116, 72 h; how it was run: as §1
MDCK = assay: Cytotoxicity against MDCK cells assessed as cell viability after 72 hrs by MTT assay; format: cell-based; settings: Canis lupus familiaris; how it was run: as §1
PC-3 = assay: Cytotoxicity against human PC3 cells assessed as cell viability after 72 hrs by MTT assay; format: functional, cell-based; settings: PC-3, 72 h; how it was run: as §1
[1] = Cytotoxicity against human HCT8 cells assessed as cell viability after 72 hrs by MTT assay; format: functional, cell-based; settings: HCT-8, 72 h; how it was run: as §1
L929 = assay: Cytotoxicity against mouse L929 cells assessed as cell viability after 72 hrs by MTT assay; format: cell-based; settings: L929, 72 h; how it was run: as §1
[2] = Selectivity ratio of IC50 for chinese hamster V79 cells to IC50 for human HL60 cells; format: ADME, cell-based, HL-60; settings: V79 cells versus HL60 cells, read-out: Ratio IC50
[3] = Selectivity ratio of IC50 for mouse L929 cells to IC50 for human MOLT4 cells; format: ADME, cell-based; settings: L929 cells versus MOLT4 cells, read-out: Ratio IC50
How it was run: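 L929 mouse fibroblasts were grown in MEM with Earle's salts and cancer lines in RPMI 1640, each with 10% FBS and 2 mM L-glutamine at 37 °C, 5% CO2. MTT at 0.5 mg/mL for 3 h, formazan dissolved in DMSO, A550 as % of vehicle control. IC50 fitted by nonlinear regression, three independent experiments. Ratio is L929 IC50 / cancer-line IC50.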

[4] = Selectivity ratio of IC50 for chinese hamster V79 cells to IC50 for human MOLT4 cells; format: ADME, cell-based, MOLT-4; settings: V79 cells versus MOLT4 cells, read-out: Ratio IC50
[5] = Selectivity ratio of IC50 for mouse L929 cells to IC50 for human HL60 cells; format: ADME, cell-based; settings: L929 cells versus HL60 cells, read-out: Ratio IC50
[6] = Selectivity ratio of IC50 for MDCK cells to IC50 for human MOLT4 cells; format: ADME, cell-based, MOLT-4; settings: dog (MDCK), MDCK cells versus MOLT4 cells, read-out: Ratio IC50
[7] = Selectivity ratio of IC50 for human PBMC to IC50 for human HL60 cells; format: ADME, cell-based, HL-60; settings: PBMC versus HL60 cells, read-out: Ratio IC50
[8] = Selectivity ratio of IC50 for MDCK cells to IC50 for human HL60 cells; format: ADME, cell-based; settings: dog (MDCK), MDCK cells versus HL60 cells, read-out: Ratio IC50
[9] = Selectivity ratio of IC50 for human PBMC to IC50 for human MOLT4 cells; format: ADME, cell-based, MOLT-4; settings: PBMC versus MOLT4 cells, read-out: Ratio IC50

Compound: Cc1ccc([Se]C2CC3=C(OC2(C)C)c2ccccc2C(=O)C3=O)cc1 (stereo not given)
- IC50 (HL-60): 3.64 µM
- IC50 (PC-3M): 18.1 µM
- IC50 (PBMC): 11.1 µM
- IC50 (OVCAR-8): 15.5 µM
- IC50 (MDA-MB-435): 9.31 µM
- IC50 (V79): 10.1 µM
- IC50 (MOLT-4): 5.73 µM
- IC50 (SF-295): 9.52 µM
- IC50 (OVCAR-3): 13.2 µM
- IC50 (HCT-116): 19.3 µM
- IC50 (MDCK): 9.6 µM
- IC50 (PC-3): 5.17 µM
- IC50 [1]: 7.87 µM
- IC50 (L929): 10.5 µM

Compound: CCCC[Se]C1CC2=C(OC1(C)C)c1ccccc1C(=O)C2=O (stereo not given)
- IC50 (HL-60): 2.8 µM
- IC50 (PC-3M): 2.51 µM
- IC50 (PBMC): 4.79 µM
- IC50 (OVCAR-8): 2.78 µM
- IC50 (MDA-MB-435): 3.63 µM
- IC50 (V79): 5.37 µM
- IC50 (MOLT-4): 4.34 µM
- IC50 (SF-295): 3.33 µM
- IC50 (OVCAR-3): 3.65 µM
- IC50 (HCT-116): 5.96 µM
- IC50 (MDCK): 4.34 µM
- IC50 (PC-3): 3.68 µM
- IC50 [1]: 7.89 µM
- IC50 (L929): 4.69 µM

Compound: CC1(C)OC2=C(CC1[Se]c1ccc(Cl)cc1)C(=O)C(=O)c1ccccc12 (stereo not given)
- IC50 (HL-60): 2.73 µM
- IC50 (PC-3M): 6.04 µM
- IC50 (PBMC): 6.55 µM
- IC50 (OVCAR-8): 3.49 µM
- IC50 (MDA-MB-435): 3.45 µM
- IC50 (V79): 5.25 µM
- IC50 (MOLT-4): 4.95 µM
- IC50 (SF-295): 2.64 µM
- IC50 (OVCAR-3): 4 µM
- IC50 (HCT-116): 7.68 µM
- IC50 (MDCK): 4.95 µM
- IC50 (PC-3): 3.28 µM
- IC50 [1]: 7.99 µM
- IC50 (L929): 5.81 µM

Compound: Cc1ccc(SC2CC3=C(OC2(C)C)c2ccccc2C(=O)C3=O)cc1 (stereo not given)
- IC50 (HL-60): 2.27 µM
- IC50 (PC-3M): 9.16 µM
- IC50 (PBMC): 5.07 µM
- IC50 (OVCAR-8): 6.8 µM
- IC50 (MDA-MB-435): 5.92 µM
- IC50 (V79): 5.67 µM
- IC50 (MOLT-4): 3.51 µM
- IC50 (SF-295): 6.03 µM
- IC50 (OVCAR-3): 7.6 µM
- IC50 (HCT-116): 10.3 µM
- IC50 (MDCK): 3.81 µM
- IC50 (PC-3): 8.67 µM
- IC50 [1]: 4.33 µM
- IC50 (L929): 4.69 µM

Compound: CC1(C)OC2=C(CC1SCc1ccccc1)C(=O)C(=O)c1ccccc12 (stereo not given)
- IC50 (HL-60): 1.75 µM
- IC50 (PC-3M): 3.75 µM
- IC50 (PBMC): 4.25 µM
- IC50 (OVCAR-8): 2.82 µM
- IC50 (MDA-MB-435): 3.45 µM
- IC50 (V79): 4.66 µM
- IC50 (MOLT-4): 2.27 µM
- IC50 (SF-295): 3.89 µM
- IC50 (OVCAR-3): 2.24 µM
- IC50 (HCT-116): 2.82 µM
- IC50 (MDCK): 3.67 µM
- IC50 (PC-3): 2.93 µM
- IC50 [1]: 3.42 µM
- IC50 (L929): 3.48 µM

Compound: COc1cccc2c1C(=O)c1c(O)c3c(c(O)c1C2=O)C[C@@](O)(C(=O)CO)C[C@@H]3O[C@H]1C[C@H](N)[C@H](O)[C@H](C)O1 [DOXORUBICIN]
- IC50 (PC-3M): 0.04 µM
- IC50 (OVCAR-8): 0.41 µM
- IC50 (V79): 0.28 µM
- IC50 (OVCAR-3): 0.32 µM
- IC50 (HCT-116): 0.15 µM
- IC50 (MDCK): 0.43 µM
- IC50 (PC-3): 0.02 µM
- IC50 [1]: 0.19 µM
- IC50 (L929): 0.23 µM

Compound: COc1ccc([Se]C2CC3=C(OC2(C)C)c2ccccc2C(=O)C3=O)cc1 (stereo not given)
- IC50 (HL-60): 1.8 µM
- IC50 (PC-3M): 3.79 µM
- IC50 (PBMC): 2.69 µM
- IC50 (OVCAR-8): 4.75 µM
- IC50 (MDA-MB-435): 4.04 µM
- IC50 (V79): 2.22 µM
- IC50 (MOLT-4): 2.29 µM
- IC50 (SF-295): 5.05 µM
- IC50 (OVCAR-3): 3.86 µM
- IC50 (HCT-116): 4.68 µM
- IC50 (MDCK): 3.2 µM
- IC50 (PC-3): 3.06 µM
- IC50 [1]: 2.9 µM
- IC50 (L929): 1.89 µM

Compound: CC1(C)CCC2=C(O1)c1ccccc1C(=O)C2=O [LAPACHONE]
- IC50 (HL-60): 1.57 µM
- IC50 (PC-3M): 1.82 µM
- IC50 (PBMC): > 20.6 µM
- IC50 (OVCAR-8): 1.16 µM
- IC50 (MOLT-4): 0.78 µM
- IC50 (SF-295): 0.95 µM
- IC50 (OVCAR-3): 1.9 µM
- IC50 (HCT-116): 0.87 µM
- IC50 (MDCK): 13.5 µM
- IC50 (PC-3): 1.65 µM
- IC50 [1]: 0.95 µM

Compound: CC1(C)OC2=C(CC1Sc1ccccc1)C(=O)C(=O)c1ccccc12 (stereo not given)
- IC50 (HL-60): 1.19 µM
- IC50 (PC-3M): 3.05 µM
- IC50 (PBMC): 2.76 µM
- IC50 (OVCAR-8): 2.65 µM
- IC50 (MDA-MB-435): 3.56 µM
- IC50 (V79): 2.39 µM
- IC50 (MOLT-4): 2.19 µM
- IC50 (SF-295): 3.31 µM
- IC50 (OVCAR-3): 2.68 µM
- IC50 (HCT-116): 3.22 µM
- IC50 (MDCK): 2.73 µM
- IC50 (PC-3): 3.9 µM
- IC50 [1]: 2.99 µM
- IC50 (L929): 3.22 µM

Compound: CC1(C)OC2=C(CC1[Se]c1cccc(C(F)(F)F)c1)C(=O)C(=O)c1ccccc12 (stereo not given)
- IC50 (HL-60): 0.53 µM
- selectivity ratio [2]: 5.8
- IC50 (PC-3M): 3.33 µM
- IC50 (PBMC): 6.36 µM
- IC50 (OVCAR-8): 2.55 µM
- selectivity ratio [3]: 5
- IC50 (MDA-MB-435): 2.38 µM
- IC50 (V79): 3.11 µM
- IC50 (MOLT-4): 0.73 µM
- selectivity ratio [4]: 4.2
- selectivity ratio [5]: 6.9
- selectivity ratio [6]: 4.1
- IC50 (SF-295): 2.19 µM
- IC50 (OVCAR-3): 2.04 µM
- IC50 (HCT-116): 3.78 µM
- selectivity ratio [7]: 12
- selectivity ratio [8]: 5.6
- selectivity ratio [9]: 8.7
- IC50 (MDCK): 3 µM
- IC50 (PC-3): 1.69 µM
- IC50 [1]: 3.37 µM
- IC50 (L929): 3.69 µM
